In ChEMBL document CHEMBL1157145, “Cytotoxic activity of proflavine diureas: synthesis, antitumor, evaluation and DNA binding properties of 1',1''-(acridin-3,6-diyl)-3',3''-dialkyldiureas” (Bioorg Med Chem, 2008):
Calls of active or inactive are those of the source. The rule behind the calls is not given here.

Tests used:
HeLa [1] = test: Antiproliferative activity against human HeLa cells assessed as increase of floating cells in total cell population at 3.50 uM after 48 hrs; assay type: functional
Outline: (§1)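 Cells seeded (8 · 10^5 per 60 mm dish), allowed to settle 24 h at 37 °C, 5% CO2, then treated with a single concentration for 24 or 48 h. Adherent and floating cells counted by Coulter counter. Total cell number given as % of untreated control; floating cells as % of total cell number.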

HeLa [2] = test: Cell cycle arrest in human HeLa cells assessed as accumulation at S phase at 3.50 uM after 24 hrs; assay type: functional
Outline: (§2)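 Cells seeded at 8 · 10^5 per 60 mm dish, allowed to settle 24 h (37 °C, 5% CO2), then exposed to the drug for 24 or 48 h. Adherent plus floating cells (5 · 10^5) were fixed in cold 70% ethanol at −20 °C overnight, treated with RNase A (100 µg/mL) and stained with propidium iodide (20 µg/mL) in Vindelov's solution for 30 min at RT. Flow cytometry used 488 nm excitation, FL-2 at 585 ± 21 nm, and histograms were modelled for G0/G1, S and G2/M fractions.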

HeLa [3] = test: Antiproliferative activity against human HeLa cells assessed as decrease in total cell population at 3.50 uM after 48 hrs; assay type: functional; parameters: scale not given: the % may be the effect or the level left; outline: as §1
HCT-116 [4] = test: Antiproliferative activity against human HCT116 cells assessed as decrease in total cell population at 4.80 uM after 24 hrs; assay type: functional; parameters: scale not given: the % may be the effect or the level left; outline: as §1
HCT-116 [5] = test: (§3) Cell cycle arrest in human HCT116 cells assessed as accumulation at G0/G1 phase at 4.80 uM after 48 hrs; assay type: functional
Outline: (§4)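 Adherent plus floating cells (5 · 10^5) collected 24 or 48 h after treatment, fixed in cold 70% ethanol at −20 °C overnight, washed in PBS. RNase A (100 µg/mL) and propidium iodide (20 µg/mL) in Vindelov's solution, 30 min at RT. Flow cytometry with 488 nm excitation, emission 585 ± 21 nm; % cells per cycle phase from DNA content histograms.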

DNA [6] = test: Binding affinity to calf thymus DNA at 50 uM by circular dichroism spectrophotometric titration; assay type: nucleic-acid assay; conditions: Bos taurus
HCT-116 [7] = test: Induction of DNA fragmentation in human HCT116 cells after 24 hrs; assay type: functional, cell-based
Outline: (§5)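 HCT-116 cells were treated for 24 or 48 h. Adherent and floating cells (5 × 10^5) were pooled, fixed in cold 70% ethanol and held overnight at −20 °C. Samples were treated with RNase A (100 µg/mL) and stained with propidium iodide (20 µg/mL) in Vindelov's solution for 30 min at RT. Flow cytometry used 488 nm excitation with emission at 585 nm. Subdiploid (subG0/G1) particles were scored on a logarithmic scale, with debris gated out on FSC × SSC.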

HeLa [8] = test: Induction of apoptosis in human HeLa cells at 3.50 uM after 24 hrs; assay type: functional
Outline: (§6)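 After 24 or 48 h of drug exposure, all cells were collected, combining trypsinised adherent cells with floating cells from the medium. Cells (1 × 10^6) were fixed in cold 70% ethanol overnight at −20 °C and stained with DAPI (10 µg/mL) for 30 min in the dark at RT. Under fluorescence microscopy, 300 cells per sample were scored, with condensed or fragmented nuclei counted as apoptotic.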

HeLa [9] = test: Cell cycle arrest in human HeLa cells assessed as accumulation at G2/M phase at 3.50 uM after 24 hrs; assay type: functional; outline: as §2
HeLa [10] = test: Induction of apoptosis in human HeLa cells at 3.50 uM after 48 hrs; assay type: functional; outline: as §6
HeLa [11] = test: Cell cycle arrest in human HeLa cells assessed as accumulation at G2/M phase at 3.50 uM after 48 hrs; assay type: functional; outline: as §2
HCT-116 [12] = test: Cell cycle arrest in human HCT116 cells assessed as accumulation at S phase at 4.80 uM after 48 hrs; assay type: functional; outline: as §2
HeLa [13] = test: Antiproliferative activity against human HeLa cells assessed as increase of floating cells in total cell population at 3.50 uM after 24 hrs; assay type: functional; outline: as §1
HCT-116 [14] = test: Induction of apoptosis in human HCT116 cells at 4.80 uM after 24 hrs; assay type: functional; outline: as §6
HeLa [15] = test: Cytotoxicity against human HeLa cells after 72 hrs by MTT assay; assay type: functional, cell-based
HeLa [16] = test: Cell cycle arrest in human HeLa cells assessed as accumulation at S phase at 3.50 uM after 48 hrs; assay type: functional; outline: as §2
HeLa [17] = test: Antiproliferative activity against human HeLa cells assessed as decrease in total cell population at 3.50 uM after 24 hrs; assay type: functional; parameters: scale not given: the % may be the effect or the level left; outline: as §1
HCT-116 [18] = test: Cell cycle arrest in human HCT116 cells assessed as accumulation at G2/M phase at 4.80 uM after 48 hrs; assay type: functional; outline: as §2
HeLa [19] = test: Cell cycle arrest in human HeLa cells assessed as accumulation at G0/G1 phase at 3.50 uM after 24 hrs; assay type: functional; outline: as §2
HeLa [20] = test: Cytotoxicity against human HeLa cells after 48 hrs by MTT assay; assay type: functional, cell-based
HCT-116 [21] = test: Cytotoxicity against human HCT116 cells after 48 hrs by MTT assay; assay type: functional, cell-based; conditions: HCT-116, 48 h
HCT-116 [22] = test: Antiproliferative activity against human HCT116 cells assessed as increase of floating cells in total cell population at 4.80 uM after 24 hrs; assay type: functional; outline: as §1
HCT-116 [23] = test: as §3; assay type: functional; outline: as §4; remark: listed apart in the source
HeLa [24] = test: Cell cycle arrest in human HeLa cells assessed as accumulation at G0/G1 phase at 3.50 uM after 48 hrs; assay type: functional; outline: as §2
DNA [25] = test: Binding affinity to calf thymus DNA at 4 uM by fluorescence spectrophotometric titration; assay type: nucleic-acid assay; conditions: Bos taurus
Outline: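 ctDNA sonicated in TE buffer, concentration taken from A260 and given in base pairs. Compound (4 µM) in 0.01 M Tris, pH 7.4, 25 °C titrated with ctDNA (0–55 µM bp) until spectra stopped changing. Excitation 424 nm, slit widths 10 nm; binding constant derived from the change in emission.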

HCT-116 [26] = test: Induction of apoptosis in human HCT116 cells at 4.80 uM after 48 hrs; assay type: functional; outline: as §6
HCT-116 [27] = test: Antiproliferative activity against human HCT116 cells assessed as decrease in total cell population at 4.80 uM after 48 hrs; assay type: functional; parameters: scale not given: the % may be the effect or the level left; outline: as §1
HCT-116 [28] = test: Cytotoxicity against human HCT116 cells after 72 hrs by MTT assay; assay type: functional, cell-based; conditions: Homo sapiens, HCT-116, 72 h
HCT-116 [29] = test: Induction of DNA fragmentation in human HCT116 cells after 48 hrs; assay type: functional, cell-based; outline: as §5
HCT-116 [30] = test: Antiproliferative activity against human HCT116 cells assessed as increase of floating cells in total cell population at 4.80 uM after 48 hrs; assay type: functional; outline: as §1
[31] = in the assay text read “after 24 hrs” for “after 48 hrs”

`CCCCCCNC(=O)Nc1ccc2cc3ccc(NC(=O)NCCCCCC)cc3nc2c1.Cl` gave an Activity (HeLa [1]) of 4.41%, an Activity (HeLa [2]) of 27.08% and an Activity (HeLa [3]) of 91.16%. The Activity (HCT-116 [4]) was 48.1%, the Activity (HCT-116 [5]) was 35.98% and the Activity (DNA [6]) was “Active”. The Activity (HCT-116 [7]) was “Active”, the Activity (HeLa [8]) was 0.75% and the Activity (HeLa [9]) was 13.24%. It also gave an Activity (HeLa [10]) of 1%, an Activity (HeLa [11]) of 11.88% and an Activity (HCT-116 [12]) of 22.97%. The Activity (HCT-116 [12]; [31]) was 21.38%, the Activity (HeLa [13]) was 4.21% and the Activity (HCT-116 [14]) was 5.67%. The IC50 (HeLa [15]) was 3.7 µM, the Activity (HeLa [16]) was 21.55% and the Activity (HeLa [17]) was 87.42%. The Activity (HCT-116 [18]) was 41.06%, the Activity (HCT-116 [18]; [31]) was 45.1% and the Activity (HeLa [19]) was 59.69%. It also gave an IC50 (HeLa [20]) of 3.49 µM, an IC50 (HCT-116 [21]) of 4.76 µM and an Activity (HCT-116 [22]) of 77.94%. The Activity (HCT-116 [23]) was 36%, the Activity (HeLa [24]) was 66.57% and the K (DNA [25]) was 0.9 ×10⁵ /M. It also gave an Activity (HCT-116 [26]) of 12.67%, an Activity (HCT-116 [27]) of 19.84% and an IC50 (HCT-116 [28]) of 3.09 µM. The Activity (HCT-116 [29]) was “Active” and the Activity (HCT-116 [30]) was 88.55%.
